Experimental data: article PMC9508631 (Saudi Pharmaceutical Journal : SPJ, 2022)

Columns and labels:
PDE5 = conditions: ref Bischoff, 2004; cited from earlier work
[1] = Stability of TAD in rat plasma under storage and processing conditions; type: in vitro ADME; conditions: for Processed sample stability, RE% / Processed sample stability, calculated conc. (Mean ± SD): autosampler, room temperature 24 h; for Freeze–thaw stability, RE% / Freeze–thaw stability, calculated conc. (Mean ± SD): three freeze–thaw cycles; for Long term stability, RE% / Long term stability, calculated conc. (Mean ± SD): −30 °C for 30 days
Outline: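 Test compound spiked into blank rat plasma as QC samples at 0.5, 10 and 100 ng mL−1. Conditions: bench-top thaw at room temperature for 6 h (triplicates); −30 °C for 30 days; three freeze–thaw cycles (24 h at −30 °C, ambient thaw); processed samples held in the autosampler at room temperature for 24 h. Quantified by FPSE-UPLC-ESI-MS/MS, with peak areas compared against freshly prepared QCs; acceptance RE <15%.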

[2] = actual conc. 0.5 ng mL^-1, room temperature 6 h

SMILES: CCCc1nn(C)c2c(=O)[nH]c(-c3cc(S(=O)(=O)N4CCN(C)CC4)ccc3OCC)nc12 [SLD, sildenafil]
- Selectivity for PDE5 (PDE5): 41 times

SMILES: CN1CC(=O)N2[C@H](c3ccc4c(c3)OCO4)c3[nH]c4ccccc4c3C[C@@H]2C1=O [TAD, Tadalafil]
- Processed sample stability, RE% ([1]; actual conc. 0.5 ng mL^-1): −2.0%
- Processed sample stability, calculated conc. (Mean ± SD) ([1]; actual conc. 0.5 ng mL^-1): 0.490 ± 0.011 ng/mL
- Benchtop stability, RE% [1, 2]: −1.60%
- Benchtop stability, calculated conc. (Mean ± SD) [1, 2]: 0.492 ± 0.012 ng/mL
- Freeze–thaw stability, RE% ([1]; actual conc. 0.5 ng mL^-1): −3.8%
- Freeze–thaw stability, calculated conc. (Mean ± SD) ([1]; actual conc. 0.5 ng mL^-1): 0.481 ± 0.022 ng/mL
- Long term stability, RE% ([1]; actual conc. 0.5 ng mL^-1): −2.60%
- Long term stability, calculated conc. (Mean ± SD) ([1]; actual conc. 0.5 ng mL^-1): 0.487 ± 0.018 ng/mL
- Processed sample stability, RE% ([1]; actual conc. 10 ng mL^-1): 0.50%
- Processed sample stability, calculated conc. (Mean ± SD) ([1]; actual conc. 10 ng mL^-1): 10.05 ± 0.195 ng/mL
- Benchtop stability, calculated conc. (Mean ± SD) ([1]; actual conc. 10 ng mL^-1, room temperature 6 h): 9.98 ± 0.251 ng/mL
- Freeze–thaw stability, calculated conc. (Mean ± SD) ([1]; actual conc. 10 ng mL^-1): 9.85 ± 0.263 ng/mL
- Long term stability, RE% ([1]; actual conc. 10 ng mL^-1): 1.10%
- Long term stability, calculated conc. (Mean ± SD) ([1]; actual conc. 10 ng mL^-1): 10.11 ± 0.219 ng/mL
- Processed sample stability, calculated conc. (Mean ± SD) ([1]; actual conc. 100 ng mL^-1): 99.48 ± 1.824 ng/mL
- Benchtop stability, calculated conc. (Mean ± SD) ([1]; actual conc. 100 ng mL^-1, room temperature 6 h): 99.90 ± 1.850 ng/mL
- Freeze–thaw stability, RE% ([1]; actual conc. 100 ng mL^-1): 0.22%
- Freeze–thaw stability, calculated conc. (Mean ± SD) ([1]; actual conc. 100 ng mL^-1): 100.22 ± 2.054 ng/mL
- Stability in rat plasma under the storage and processing situations ([1]; all four stability tests, RE% and RSD% within 15%): stable
- Selectivity for PDE5 (PDE5): 1000 times
